This note sets out measurements from PubChem BioAssay AID623869 (Vanderbilt High Throughput Screening Facility, 2012).

About 75 (4%) of roughly 2,100 compounds were called active.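 The calls were made as follows: active = calcium fluorescence trace judged by eye to show a response, as agonist, enhancer of the glutamate response, or inhibitor; inactive = trace judged by eye to show no response.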 Only a selection was taken, and actives are over-represented in it overall.

In the experiment the target is Metabotropic glutamate receptor 8 (Rattus norvegicus) (UniProt P70579). The experiment can be described thus: rat mGlu8 modulation via Gqi9 calcium signal, confirmation, counter-screen for GIRK activator project, cell-based, HEK293 rmGlu8, Gqi9 chimera, Fluo-4 calcium (AID 623869). Conditions: HEK293 rmGlu8/Gqi9 calcium flux, Fluo-4 fluorescence; glutamate at EC20 added after compound. The gist of the method: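 Material: rat mGlu8 HEK-293 cells with transient Gqi9. Medium: HEPES-buffered HBSS, pH 7.4. Compound: one dose, 20 µM addition solution, 0.2% DMSO. Schedule: compound 4 min before glutamate, then 2 min recording. Technique: Fluo-4 calcium fluorescence sampled at 1 Hz.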
Chain of Metabotropic glutamate receptor 8 (Rattus norvegicus) (P70579 whole entry, looked up): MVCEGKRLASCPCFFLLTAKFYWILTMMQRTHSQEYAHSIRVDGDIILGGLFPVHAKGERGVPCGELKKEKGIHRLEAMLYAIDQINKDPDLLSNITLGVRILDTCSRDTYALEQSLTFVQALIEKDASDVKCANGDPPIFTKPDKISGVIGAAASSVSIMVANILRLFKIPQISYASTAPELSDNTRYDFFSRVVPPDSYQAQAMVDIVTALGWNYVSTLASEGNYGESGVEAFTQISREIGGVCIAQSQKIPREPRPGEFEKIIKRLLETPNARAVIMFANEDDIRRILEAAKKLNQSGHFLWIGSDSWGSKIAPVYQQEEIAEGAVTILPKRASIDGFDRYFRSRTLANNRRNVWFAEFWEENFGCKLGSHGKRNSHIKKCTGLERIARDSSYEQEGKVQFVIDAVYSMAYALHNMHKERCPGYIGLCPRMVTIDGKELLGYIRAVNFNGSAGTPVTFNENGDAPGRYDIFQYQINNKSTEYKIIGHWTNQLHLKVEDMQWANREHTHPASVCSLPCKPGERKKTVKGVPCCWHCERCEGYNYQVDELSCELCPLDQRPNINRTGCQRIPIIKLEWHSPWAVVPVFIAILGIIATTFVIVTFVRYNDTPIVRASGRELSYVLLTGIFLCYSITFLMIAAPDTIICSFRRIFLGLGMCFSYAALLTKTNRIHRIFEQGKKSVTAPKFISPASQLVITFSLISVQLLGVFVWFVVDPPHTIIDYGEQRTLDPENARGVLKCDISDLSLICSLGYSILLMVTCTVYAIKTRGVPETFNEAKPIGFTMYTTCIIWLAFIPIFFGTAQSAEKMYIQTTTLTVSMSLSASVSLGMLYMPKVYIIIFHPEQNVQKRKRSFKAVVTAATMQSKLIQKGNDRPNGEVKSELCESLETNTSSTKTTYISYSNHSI
(The purpose of a counterscreen is to sort out artefacts and off-target activity.)
Consider `COc1cc(-c2nnc(CSc3nc4ccccc4s3)o2)cc(OC)c1OC`, for which the outcome was “inactive; 0”.
For the compound `Cc1ccccc1C(=O)Nc1nc(=S)ss1`, the outcome was “active; 1”.
For `CN(C)CCCNC(=O)c1ccc(-c2nc(-c3ccc(Cl)cc3)cs2)cc1`, the outcome is “inactive; 0”.
The result for `Oc1ccccc1CNc1ccc(Br)cn1` reads “active; -1”; that for `CC1(C)CC(=O)C2=C(C1)OC(/N=C/N1CCOCC1)=C(C#N)C2c1ccccc1` (centres undefined), “inactive; 0”.
For `CSc1nc(-c2ccccc2)[nH]c(=S)c1C(C)=O`, the outcome was “inactive; 0”.
For `O=c1c2ccc(Cl)cc2nc(-c2cccc(C(F)(F)F)c2)n1O`, the outcome was “inactive; 3”.
For the compound `Cn1c(=O)c2c(nc(-n3ccnc3)n2Cc2ccccc2)n(C)c1=O`, the outcome is “inactive; 0”.
As for `COc1ccc(C)cc1NC(=O)C(=O)NNC(=O)c1ccco1`, the outcome is “inactive; 0”.
Turning to `O=S(=O)(c1ccc(-c2nnc(SCc3nnc(-c4ccccc4)o3)o2)cc1)N1CCCC1`, the outcome is “inactive; 0”.
Consider `O=C(Nc1nnc(-c2ccccc2Cl)o1)c1nc2ccccc2s1`, for which the outcome was “active; 1”.
In the case of `COC(=O)c1ccccc1NC(=S)NC(=O)c1ccc(C)cc1` it was “inactive; 0”; in that of `O=C1NC(=S)S/C1=C\c1ccc(SCc2ccccc2)o1`, “inactive; 0”.
Take `Cc1ccc(N2C(=S)N=C(Nc3ccccc3C)C23CCOC(C)(C)C3)cc1` (centres undefined): the outcome was “inactive; 0”.
On to `CC(C)CNC(=S)NC(=O)c1ccc([N+](=O)[O-])cc1`, for which the outcome was “inactive; 0”.
On to `CC(C)CNC(=S)Nc1ccc(Oc2ccccc2)cc1`, for which the outcome was “active; 2”.
On to `Cc1cc(C)c2nc(SCC(=O)NCCC3=CCCCC3)cc(C)c2c1`, for which the outcome is “inactive; 0”.
In the case of `C/C(=N\NC(=O)c1cccc(F)c1)c1ccc(Br)s1`, the outcome was “active; 1”.
The result for `Cc1ccc(C(=O)NNC(=S)NC(=O)c2ccc(Cl)cc2)cc1` reads “inactive; 4”; that for `COc1ccccc1C(=O)NC(=S)NNC(=O)c1sc2ccccc2c1Cl`, “inactive; 3”.
As for `CCOc1ccc2nc(/N=C/c3c(C)[nH]n(-c4ccccc4)c3=O)sc2c1`, the outcome was “inactive; 0”.
The result for `Cc1ccc(C(=O)NC(=S)Nc2ccccc2C(F)(F)F)cc1` reads “inactive; 0”; that for `O=C(COc1ccccc1)NNC(=S)NC(=O)c1ccc(Cl)cc1Cl`, “active; 1”; that for `CC12CCC(C(=O)N(CSC(=S)N/N=C\c3ccccc3)C1=O)C2(C)C` (centres undefined), “inactive; 0”.
For `O=C(N/N=C1/C(=O)c2cccc3cccc1c23)c1ccc(Cl)cc1`, the outcome is “inactive; 0”.
For `CC(=O)c1cccc(NC(=S)NC(=O)c2cccc(Cl)c2)c1`, the outcome was “inactive; 0”.
Consider `O=C(NC(=S)N1CCN(Cc2ccc3c(c2)OCO3)CC1)c1cccc(Br)c1`, for which the outcome is “inactive; 0”.
In the case of `CC(Oc1ccc2ccccc2c1)C(=O)NNC(=S)NC(=O)c1ccco1` (centres undefined), the outcome was “inactive; 4”.
Take `Cc1ccc(-c2csc3nc[nH]c(=S)c23)cc1C`: the outcome is “inactive; 0”.
